CRFBP-R2 block: antagonists of CRF-binding protein/CRF-R2 receptor complex; HEK293 CRF-R2/CRF-BP, CRF-induced calcium fluorescence; inhibition, % at 11.8 µM; 350,000 tested, 0.59% active; AID 588475;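 active = inhibition of the ligand-induced calcium signal above about 50% at the single tested concentration, limit read from the data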
TRPN1 ag: activates the zebrafish TRPN1 channel; 220,000 tested, 0.18% active; HEK293 zebrafish TRPN1-YFP, Fluo-8 calcium fluorescence; 100% = response to 87 µM carbachol; activation, % at 3 µM;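 active = activation above its plate's cutoff, the mean activation of test wells on that plate plus 3 SD, cut at about 19% in these data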;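 note: 0% = DMSO alone and 100% = 87 µM carbachol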
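Material: zebrafish TRPN1-YFP in HEK293 cells; Doses: single test compound dose, 3 µM nominal, 0.3% DMSO; Timing: dye loading 1 h at 37 °C, then 30 min room temperature; Technique: intracellular calcium fluorescence with Fluo-8; Benchmarks: high carbachol 87 µM, low DMSO alone.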
VIM-2 inh: inhibitors of Pseudomonas aeruginosa VIM-2 metallo-beta-lactamase | purified VIM-2, nitrocefin hydrolysis, epi-absorbance fluorescence | inhibition, % at 5.6 µM | 290,000 tested, 0.89% active | AID 1527;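 active = inhibition above the mean of all tested compounds plus 3 SD, cutoff set per screening run, cut at about 7.5% in these data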;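 note: red hydrolysis product quenches plate fluorescence so inhibitors raise well fluorescence; 0% = enzyme with DMSO and 100% = DMSO without enzyme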
IMP-1 inh: inhibitors of Pseudomonas aeruginosa IMP-1 metallo-beta-lactamase | purified IMP-1, nitrocefin hydrolysis, epi-absorbance fluorescence | inhibition, % at 5.6 µM | 290,000 tested, 0.45% active | AID 1556;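 active = inhibition above the mean plus 3 SD of all compounds in the same screening run, cut at about 4.5% in these data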;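 note: 0% = IMP-1 with DMSO and 100% = DMSO wells lacking enzyme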
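system = purified recombinant IMP-1 beta-lactamase | amount = 0.2 nM IMP-1, as dispensed | medium = HEPES buffer pH 7.1 with ZnSO4 and Brij 35 | times = 25 °C, 15 min preincubation, 25 min reaction | detection = plate fluorescence quenching by hydrolysis product, ex 480/em 530 nm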
TRPML3 agonist: activates the human TRPML3 channel; Q8TDD5; HEK293 TRPML3-YFP, Fluo-8 calcium fluorescence; 100% = the carbachol control signal; activation, % at 3 µM; 220,000 tested, 0.29% active; AID 1448;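 active = activation above its plate's cutoff, the mean activation of the plate's test wells plus 3 SD, cut at about 12% in these data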;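 note: 0% = DMSO only wells and 100% = carbachol wells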
Target sequence (Q8TDD5 whole entry, looked up): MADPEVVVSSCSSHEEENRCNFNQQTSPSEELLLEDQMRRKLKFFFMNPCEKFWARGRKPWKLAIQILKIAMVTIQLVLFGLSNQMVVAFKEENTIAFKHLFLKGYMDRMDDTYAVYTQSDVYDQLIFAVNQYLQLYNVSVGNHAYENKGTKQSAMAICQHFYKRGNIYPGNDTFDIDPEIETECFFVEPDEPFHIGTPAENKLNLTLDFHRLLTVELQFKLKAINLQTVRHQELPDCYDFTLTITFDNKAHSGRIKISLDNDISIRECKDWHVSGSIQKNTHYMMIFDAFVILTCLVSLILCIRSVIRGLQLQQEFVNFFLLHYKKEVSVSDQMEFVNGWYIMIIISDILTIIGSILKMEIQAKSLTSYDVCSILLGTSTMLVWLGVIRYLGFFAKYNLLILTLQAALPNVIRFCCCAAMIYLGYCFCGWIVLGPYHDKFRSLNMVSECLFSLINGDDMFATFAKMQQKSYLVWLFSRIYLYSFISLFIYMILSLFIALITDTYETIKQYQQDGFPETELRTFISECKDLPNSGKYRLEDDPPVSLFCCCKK
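system = HEK293 cells stably carrying human TRPML3-YFP | doses = one concentration, 3 µM nominal, 0.3% DMSO | timing = dye loading 1 h 37 °C then 30 min ambient, 125 s read | detection = Fluo-8 calcium dye fluorescence, ex 470-495, em 515-575 nm | benchmarks = high control carbachol 87 µM, low control DMSO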
CRFBP-R2 agonist: agonists of human CRF-binding protein/CRF-R2 receptor complex; HEK293 CRF-R2/CRF-BP, calcium dye fluorescence (FLIPR); percent of saturating CRF peptide response; activation, % at 13.2 µM; 350,000 tested, 0.46% active;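 active = activation of at least 50%, plus an integration ratio under a set limit after plate pattern correction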;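 note: plate controls were neutral control wells without compound for no effect and CRF at EC100 for full effect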
* marks the source's active call; other numbers are inactive results; x = not tested or not shown. Sampled rows, rich in hits. Any-hit rate of the full collection: about 2.1%.

SMILES | CRFBP-R2 block | TRPN1 ag | VIM-2 inh | IMP-1 inh | TRPML3 agonist | CRFBP-R2 agonist
COC(=O)c1c(NC(=O)c2ccnn2C)sc(C)c1C | 9.8 | -0.9 | 0.2 | 4.7* | 0.7 | 1.4
CCCCOc1ccc(C(=O)Nc2ccc(N3CCN(C)CC3)cc2)cc1 | -0.8 | -0.9 | 0.1 | -5.4 | 1.1 | 0.1
CC(C)(C)c1nc(CN2CCOCC2)ccc1O | 9.2 | 1.1 | -1.7 | -0.6 | 0.3 | -1.0
O=C(Nc1ccccn1)NC1CCS(=O)(=O)C1 (stereo not drawn) | -3.9 | -0.2 | -0.5 | -2.9 | -0.2 | -1.3
Oc1c(N=Nc2ccccn2)ccc2ccccc12 | -90.8 | -2.3 | -3.7 | -5.7 | -0.4 | 99.0*
CCCCC1(C)OC(=O)C(=Cc2ccc(N(CC)CC)cc2)C(=O)O1 (stereo not drawn) | -50.5 | -0.2 | -2.6 | -1.0 | 0.0 | 59.4*
CSc1nc(Oc2ccc(=O)[nH]n2)nc(N(C)C)n1 | -4.7 | 0.8 | -3.4 | -2.6 | 0.4 | -1.0
CC1(c2ccc(OC(F)F)cc2)NC(=O)N(CC(=O)Nc2ccc3c(c2)OCO3)C1=O (stereo not drawn) | -56.5 | 30.2* | -2.8 | -0.6 | 26.4* | 121.9*
Cc1ccc(NC(=O)c2ccc3nsnc3c2)c(Cl)c1 | 4.7 | x | -6.0 | -4.1 | x | 0.8
CC1(C)NC(=O)N(CC(=O)N2CCN(c3ccc([N+](=O)[O-])cc3)CC2)C1=O | 0.5 | x | x | x | x | -0.9
CCCCN(C)CCNC(=O)c1cc2c(-c3cccc(OC)c3)nn(C)c2s1 | 2.5 | x | 10.2* | -2.8 | x | 0.3
CCOc1ccc(N(CC(=O)O)S(=O)(=O)c2ccc(F)cc2)cc1 | -3.2 | 69.8* | 1.1 | -0.2 | 0.8 | 3.8
CSc1ccc(/C=C2\CCn3c2nc2cc(C(=O)O)ccc2c3=O)cc1 | -4.0 | x | -1.5 | -3.1 | x | -1.7
CC1CCCN(C(=O)Cn2nnc(-c3ccc(S(C)(=O)=O)cc3)n2)C1 (stereo not drawn) | 14.6 | x | 0.0 | -0.3 | x | 0.1
CCn1ncc(Cl)c1C(=O)Nc1cc([N+](=O)[O-])ccc1OC | 19.4 | 0.2 | -2.3 | -0.3 | 0.8 | -0.6
CCOc1ccc(NS(=O)(=O)c2ccc(C(=O)NCC(c3cccs3)N3CCOCC3)cc2)cc1 (stereo not drawn) | -32.9 | x | x | x | x | 60.5*
COc1ccc(CN2CCN(C(=O)c3cccs3)CC2)c(OC)c1OC | 57.9* | 0.5 | -1.2 | -1.1 | -0.3 | -2.0
COc1ccccc1C(CNC(=O)c1oc2ccccc2c1C)N1CCCC1 (stereo not drawn) | -7.0 | x | x | x | x | -1.4
Cc1ccc2c(c1)SC1=NC(c3ccccc3)(C(F)(F)F)NC(=O)N12 (stereo not drawn) | x | 2.1 | -1.2 | 5.7* | 0.8 | x
Cc1cc(/C=C2\C(=N)N3N=C(C(C)C)SC3=NC2=O)c(C)n1-c1ccccc1 | -62.6 | -0.6 | -1.6 | -0.2 | 0.5 | 8.9
CC(C)(C)c1nc(CN2CCCCC2)cc(CN2CCCCC2)c1O | 81.4* | 2.7 | -0.3 | 1.4 | 1.4 | -0.2
COc1cccc(/C=N/Nc2snc(SC)c2C#N)c1O | 39.5 | 11.2 | -1.8 | -3.0 | 10.3 | 69.3*
CC1(C)Cc2c(sc3[nH]c(=O)n(CC(=O)NCC4CCCO4)c(=O)c23)CO1 (stereo not drawn) | 83.6* | x | -3.3 | -4.8 | x | 1.2
O=C(CN(c1ccccc1)S(=O)(=O)c1ccc(F)cc1)NC1CCCCCC1 | 5.8 | x | -1.2 | -1.6 | x | -0.8
Cc1ccc2nc(/C(C#N)=C\c3ccc([N+](=O)[O-])o3)[nH]c2c1 | -97.9 | 7.8 | -1.6 | -3.6 | 2.8 | 54.9*
SMILES | CRFBP-R2 block | TRPN1 ag | VIM-2 inh | IMP-1 inh | TRPML3 agonist | CRFBP-R2 agonist
CC(C)C(=O)Nc1ncc(Cc2ccccc2Cl)s1 | -10.1 | -1.6 | -2.9 | -1.5 | -1.3 | 1.3
O=c1c([N+](=O)[O-])c(NCCN2CCCCCC2)c2ccccc2n1-c1ccccc1 | 33.5 | -0.3 | 0.0 | -2.2 | -0.6 | 0.8
O=C(CCCc1nc(-c2ccccc2Cl)no1)NCc1cccnc1 | 7.6 | 1.0 | -3.0 | 5.7* | 0.8 | -0.4
Cc1ccc2nc(/C(C#N)=C\c3ccc(N4CCOCC4)o3)[nH]c2c1 | 14.4 | 3.8 | -2.6 | -3.1 | 1.7 | 7.3
C[C@H](CO)N1C[C@H](C)[C@H](CN(C)Cc2cccc(C(F)(F)F)c2)OCc2ccccc2-c2c(n(C)c3ccccc23)C1=O | -8.3 | x | x | x | x | 2.9
CCOC(=O)c1c(-c2cccs2)csc1NC(=O)c1ccco1 | 1.3 | 0.3 | -1.9 | -0.3 | 0.1 | -0.6
O=C(NCc1ccco1)c1cnn2c(C(F)(F)F)cc(-c3cccs3)nc12 | -19.7 | 0.4 | 9.3* | -3.0 | 0.4 | -3.8
Cc1ccc(C(=O)OCC(=O)c2cc(C)n(CC3CCCO3)c2C)cc1 (stereo not drawn) | 79.2* | 3.6 | -1.2 | -0.2 | 2.4 | 2.1
NS(=O)(=O)c1ccc(-c2ccc(/C=C3\C(=O)Nc4ccccc43)o2)cc1 | x | x | 0.4 | -0.5 | x | x
CCOC(=O)c1[nH]c2ccccc2c1NC(=O)Nc1ccc(OC)cc1 | 84.8* | 0.8 | -1.8 | -2.6 | -0.5 | -8.4
Cc1cc(C)cc(-n2c(C)cc(/C=C3\C(=N)N4N=C(CC(C)C)SC4=NC3=O)c2C)c1 | -20.2 | 1.8 | -0.6 | -4.0 | 1.0 | 60.0*
Cc1cc(=O)n2c3ccccc3n(C)c2n1 | 2.2 | x | 10.3* | 0.3 | x | -0.6
CN1C(=O)C(O)(CC(=O)c2cccnc2)c2ccccc21 (stereo not drawn) | -3.0 | 0.6 | -2.1 | 8.6* | 0.1 | -0.1
Cc1cc(=O)[nH]c2c(N=Nc3ccc(O)cc3)c(N)nn12 | 3.0 | -0.7 | 1.7 | 6.4* | 0.8 | 0.4
CC(Oc1ccc(Br)cc1)C(=O)Nc1ccc(S(=O)(=O)N(C)C2CCN(C)CC2)cc1 (stereo not drawn) | -23.7 | x | x | x | x | 95.8*
Cc1ccc(S(=O)(=O)Oc2ccc(C(c3c(C)[nH][nH]c3=O)c3c(C)[nH][nH]c3=O)cc2)cc1 | -159.9 | -1.4 | -1.6 | -4.1 | -0.1 | 125.5*
Cc1ccnc(N/C=C(/NC(=O)c2ccccc2)C(=O)N/N=C\c2ccc(Cl)cc2)n1 | 10.6 | -0.3 | 1.5 | 0.5 | -1.2 | -1.4
COc1ccc(CN2CCN(C(=O)c3ccc(-c4ccccc4)cc3)CC2)c(OC)c1OC | -2.1 | -0.8 | -0.7 | -0.3 | 0.0 | 1.5
N#Cc1cn(-c2ccccc2)nc1-c1ccc2c(c1)OCCO2 | 11.2 | -1.5 | 0.5 | -1.8 | 0.4 | 0.3
CCOc1ccc(-n2c(SCc3ccc(C(=O)OC)o3)nc3c(c2=O)SCC3)cc1 | 4.8 | -0.2 | 0.6 | -1.6 | 0.2 | -0.2
COc1cc(Cl)c(C)cc1NC(=O)CSc1ccc(C)cc1 | 50.0* | -0.5 | 1.7 | -0.7 | 0.6 | 0.0
O=C(NC1CCCCCC1)C1CCCN(c2ncccn2)C1 (stereo not drawn) | -14.2 | x | -3.5 | -4.5 | x | -1.6
O=c1c2cc(C(F)(F)F)ccc2sn1-c1ccccc1 | 44.7 | x | x | x | x | 60.8*
COc1ccc2c(c1)OC[C@H]1[C@H]2N2C(=O)c3cc(OC)c(OC)cc3NC(=O)[C@@]2(C)[C@H]1c1ccccc1 | 65.2* | x | x | x | x | 7.9
Cn1cccc1/C=C1\CCC/C(=C\c2cccn2C)C1=O | -184.6 | -0.5 | -2.9 | -3.0 | 0.6 | 154.5*
